In ChEMBL document CHEMBL1143349, “Novel non-peptide nociceptin/orphanin FQ receptor agonist, 1-[1-(1-Methylcyclooctyl)-4-piperidinyl]-2-[(3R)-3-piperidinyl]-1H-benzimidazole: design, synthesis, and structure-activity relationship of oral receptor occupancy in the brain for orally potent antianxiety drug” (J Med Chem, 2009):

Columns and labels:
Mu-type opioid receptor [1] = biological target: T1, Mu-type opioid receptor (Homo sapiens, UniProt P35372); test: Displacement of [3H]DAMGO from human mu opioid receptor expressed in CHOK1 cells; format: cell-based, CHO-K1
[2] = biological target: T2, Kappa-type opioid receptor (Homo sapiens, UniProt P41145); test: Displacement of [3H]enadoline from human kappa opioid receptor expressed in HEK293 cells; format: cell-based
Mu-type opioid receptor [3] = biological target: T1, Mu-type opioid receptor; test: Agonist activity at human mu opioid receptor expressed in CHOK1 cells by [35S]GTPgammaS binding; format: functional, cell-based, CHO-K1
[4] = biological target: T2, Kappa-type opioid receptor; test: Agonist activity at human kappa opioid receptor expressed in HEK293 cells by [35S]GTPgammaS binding; format: functional, cell-based
[5] = biological target: T3, Delta-type opioid receptor (Homo sapiens, UniProt P41143); test: Displacement of [3H]DPDPE from human delta opioid receptor expressed in CHOK1 cells at 1 uM; format: cell-based; settings: CHO-K1
Nociceptin receptor [6] = biological target: T4, Nociceptin receptor (Homo sapiens, UniProt P41146); test: Agonist activity at human NOP receptor expressed in HEK293 cells by [35S]GTPgammaS binding; format: functional, cell-based
Nociceptin receptor [7] = biological target: T4, Nociceptin receptor; test: Displacement of [3H]N/OFQ from human NOP receptor expressed in HEK293 cells; format: cell-based
[8] = biological target: T3, Delta-type opioid receptor; test: Displacement of [3H]DPDPE from human delta opioid receptor expressed in CHOK1 cells; format: cell-based, CHO-K1
Mus musculus = test: Ex vivo receptor occupancy of NOP receptor in ddY mouse brain at 10 mg/kg, po after 1 hr by [3H]N/OFQ binding assay; format: functional
Summary of the method: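 Male ddY mice (5-6 week), water-deprived 24 h, dosed orally at 10 mg/kg in 0.1% methylcellulose. Brain removed 1 h later; cerebellum and medulla discarded, membranes prepared at 4 °C. Membranes (160 µg protein) incubated with 0.3 nM [3H]N/OFQ, 30 min, 25 °C; filtration read-out. Nonspecific binding with 1 µM N/OFQ. Occupancy is inhibition of specific binding versus vehicle-treated mice, three mice, mean ± SEM.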

[9] = biological target: T3, Delta-type opioid receptor; test: Agonist activity at human delta opioid receptor expressed in CHOK1 cells by [35S]GTPgammaS binding; format: functional, cell-based, CHO-K1

T4 sequence (P41146 whole entry): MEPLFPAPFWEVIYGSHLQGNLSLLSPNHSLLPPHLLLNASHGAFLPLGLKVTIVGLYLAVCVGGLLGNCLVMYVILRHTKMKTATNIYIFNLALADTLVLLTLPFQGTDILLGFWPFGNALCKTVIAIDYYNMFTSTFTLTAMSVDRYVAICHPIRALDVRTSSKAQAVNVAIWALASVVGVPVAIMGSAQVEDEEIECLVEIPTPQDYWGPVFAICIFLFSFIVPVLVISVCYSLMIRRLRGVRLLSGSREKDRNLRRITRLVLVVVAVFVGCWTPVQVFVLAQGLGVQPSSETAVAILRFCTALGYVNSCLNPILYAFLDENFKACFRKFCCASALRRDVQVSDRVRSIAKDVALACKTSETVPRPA
T3 sequence (P41143 whole entry): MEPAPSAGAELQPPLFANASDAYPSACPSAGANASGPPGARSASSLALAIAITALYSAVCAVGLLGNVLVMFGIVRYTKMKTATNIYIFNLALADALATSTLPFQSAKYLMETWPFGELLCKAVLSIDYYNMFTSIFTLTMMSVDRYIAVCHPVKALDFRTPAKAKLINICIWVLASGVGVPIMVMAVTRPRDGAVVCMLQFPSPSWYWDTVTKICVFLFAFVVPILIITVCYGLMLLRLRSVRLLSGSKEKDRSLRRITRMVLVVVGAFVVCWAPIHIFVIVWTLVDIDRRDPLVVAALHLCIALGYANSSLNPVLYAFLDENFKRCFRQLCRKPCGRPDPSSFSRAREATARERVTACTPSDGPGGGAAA
T1 sequence (P35372 whole entry): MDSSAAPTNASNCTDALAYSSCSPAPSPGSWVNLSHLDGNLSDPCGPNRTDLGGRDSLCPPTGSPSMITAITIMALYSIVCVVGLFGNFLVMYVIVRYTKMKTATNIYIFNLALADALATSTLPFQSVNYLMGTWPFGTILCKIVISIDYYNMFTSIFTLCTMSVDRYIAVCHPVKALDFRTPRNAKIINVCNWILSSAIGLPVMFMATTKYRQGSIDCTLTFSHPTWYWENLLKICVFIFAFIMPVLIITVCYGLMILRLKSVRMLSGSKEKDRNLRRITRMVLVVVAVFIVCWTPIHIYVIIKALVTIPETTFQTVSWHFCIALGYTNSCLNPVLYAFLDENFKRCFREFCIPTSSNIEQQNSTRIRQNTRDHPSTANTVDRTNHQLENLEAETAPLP
T2 sequence (P41145 whole entry): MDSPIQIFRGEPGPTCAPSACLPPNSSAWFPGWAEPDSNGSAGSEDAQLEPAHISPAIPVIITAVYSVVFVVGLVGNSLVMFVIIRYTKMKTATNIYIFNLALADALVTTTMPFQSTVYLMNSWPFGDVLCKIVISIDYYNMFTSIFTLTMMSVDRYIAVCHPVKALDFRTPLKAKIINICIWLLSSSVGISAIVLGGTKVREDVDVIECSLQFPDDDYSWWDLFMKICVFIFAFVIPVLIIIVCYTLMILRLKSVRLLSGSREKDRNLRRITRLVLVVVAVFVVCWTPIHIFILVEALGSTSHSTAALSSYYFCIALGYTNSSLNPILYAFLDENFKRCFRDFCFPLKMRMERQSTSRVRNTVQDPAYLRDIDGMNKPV

| Structure (SMILES) | Ki (Mu-type opioid receptor [1]) | Ki [2] | EC50 (Mu-type opioid receptor [3]) | EC50 [4] | Activity [5] | EC50 (Nociceptin receptor [6]) | Ki (Nociceptin receptor [7]) | Ki [8] | Activity (Mus musculus) | EC50 [9] |
| --- | --- | --- | --- | --- | --- | --- | --- | --- | --- | --- |
| CC1CN(c2nc3ccccc3n2C2CCN(C3(C)CCCCCCC3)CC2)CC(C)N1 (configuration not stated) | 21 nM | 15 nM | 193 nM | 18 nM | 29% | – | – | – | – | – |
| CC1(N2CCC(n3c(-c4cccc(C(F)(F)F)c4)nc4ccccc43)CC2)CCCCCCC1 | 65 nM | 352 nM | 10000 nM | 1580 nM | – | 5.7 nM | 0.63 nM | 58 nM | 3.2% | – |
| CN1CCC[C@H](c2nc3ccccc3n2C2CCN(C3(C)CCCCCCC3)CC2)C1 | 11 nM | 10 nM | 71 nM | 13 nM | – | 1.6 nM | 0.24 nM | 110 nM | – | 389 nM |
| CC1(N2CCC(n3c(-c4cccc(OCCO)c4)nc4ccccc43)CC2)CCCCCCC1 | 11 nM | 43 nM | > 393 nM | 48 nM | – | 2.6 nM | 0.3 nM | 9.5 nM | 38% | – |
| CC1(N2CCC(n3c(-c4cccc(S(C)(=O)=O)c4)nc4ccccc43)CC2)CCCCCCC1 | 6.3 nM | – | 288 nM | – | – | 1.6 nM | 0.15 nM | – | 34% | – |
| CC1(N2CCC(n3c([C@H]4CCCNC4)nc4ccccc43)CC2)CCCCCCC1 | – | 9.2 nM | – | 8.4 nM | – | – | – | 168 nM | – | 514 nM |
| CC1(N2CCC(n3c(-c4ccc5cc[nH]c5c4)nc4ccccc43)CC2)CCCCCCC1 | 151 nM | – | 8630 nM | – | – | 13 nM | 1.7 nM | – | -10% | – |
| CC1(N2CCC(n3c([C@@H]4CCCNC4)nc4ccccc43)CC2)CCCCCCC1 | – | 23.1 nM | – | 80 nM | – | – | – | > 667 nM | 53% | 4700 nM |
| CC1(N2CCC(n3c(-c4ccc(F)c(Cl)c4)nc4ccccc43)CC2)CCCCCCC1 | 45 nM | – | 759 nM | – | – | – | – | – | 31% | – |
| CN1CCC[C@@H](c2nc3ccccc3n2C2CCN(C3(C)CCCCCCC3)CC2)C1 | 3.7 nM | 25 nM | 67 nM | 70 nM | – | 1.4 nM | 0.2 nM | > 500 nM | 61% | 2190 nM |
| CC1(N2CCC(n3c(-c4cc5ccccc5o4)nc4ccccc43)CC2)CCCCCCC1 | 102 nM | – | 3670 nM | – | – | 3.1 nM | 0.53 nM | – | 34% | – |
| CC1(N2CCC(n3c(-c4cccc(CN)c4)nc4ccccc43)CC2)CCCCCCC1 | 20 nM | 72 nM | 340 nM | 154 nM | – | – | – | 140 nM | 30% | – |
| CC1(N2CCC(n3cnc4ccccc43)CC2)CCCCCCC1 | 11 nM | – | – | – | – | – | – | – | – | – |
